The results in this text go back to ChEMBL document CHEMBL1128238, “Synthesis and structure-activity relationships of dequalinium analogues as K+ channel blockers. Investigations on the role of the charged heterocycle” (J Med Chem, 1995).

As usually defined, the IC50 is the midpoint of a concentration-inhibition curve. Lower therefore signals greater potency.

Molecules are shown by their SMILES.

For test [1], the species on record is Rattus norvegicus. As to the kind of experiment: Ability to inhibit after-hyperpolarization (AHP) in cultured rat sympathetic neurons. (number of neurons tested, n=3). Type of test: functional. Conditions: Sympathetic neuron. The gist of the method: (§1)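 SK(Ca) block judged from inhibition of the after-hyperpolarization in cultured rat sympathetic neurones. Each compound was tested at two to four concentrations on at least three cells. Test concentrations above 10–30 μM were generally avoided. The time course of block onset was also noted.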

For test [2], the species on record is Rattus norvegicus. As to the kind of experiment: Ratio of the concentrations of the test compound and dequalinium that cause 50% inhibition, as determined in the same experiment was reported. (number of neurons tested, n=3). The test is classed as functional. The method in brief: (§2)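 AHP inhibition recorded in cultured rat sympathetic neurones. Each compound was applied at two to four concentrations on at least three cells, generally not above 10–30 μM.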

The species entered for test [3] is Rattus norvegicus. Put plainly: Ability to inhibit after-hyperpolarization (AHP) in cultured rat sympathetic neurons. (number of neurons tested, n=5). Type of test: functional. The conditions noted are these: Sympathetic neuron. The gist of the method:
as §1

For test [4], the species on record is Rattus norvegicus. As to the kind of experiment: Ratio of the concentrations of the test compound and dequalinium that cause 50% inhibition, as determined in the same experiment was reported. (number of neurons tested, n=5). Type of test: functional. The method in brief:
as §2

The species named for test [5] is Rattus norvegicus. As to the kind of experiment: Ratio of the concentrations of the test compound and dequalinium that cause 50% inhibition, as determined in the same experiment was reported. (number of neurons tested, n=4). The test is classed as functional. The method in brief:
as §2

Test [6] is filed under the species Rattus norvegicus. As to the kind of experiment: Ability to inhibit after-hyperpolarization (AHP) in cultured rat sympathetic neurons. (number of neurons tested, n=4). The test is classed as functional. Conditions: Sympathetic neuron. The gist of the method: as §1
Test [7] is filed under the species Rattus norvegicus. As to the kind of experiment: Ratio of the concentrations of the test compound and dequalinium that cause 50% inhibition, as determined in the same experiment was reported. (number of neurons tested, n=7). The test is classed as functional. The gist of the method: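 AHP inhibition in cultured rat sympathetic neurones, with each compound at two to four concentrations on at least three cells. The equieffective molar ratio is the test compound's 50%-inhibitory concentration divided by that of dequalinium, both determined in the same experiment.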

Test [8] is filed under the species Rattus norvegicus. As to the kind of experiment: Ability to inhibit after-hyperpolarization (AHP) in cultured rat sympathetic neurons. (number of neurons tested, n=7). Type of test: functional. Conditions: Sympathetic neuron. The method in brief: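 SK(Ca) block measured as inhibition of the after-hyperpolarization in cultured rat sympathetic neurones. Each compound was tested at two to four concentrations on at least three cells, generally not above 10–30 μM. Onset of block was also timed. The 50%-inhibitory concentration was determined.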

For test [9], the species on record is Rattus norvegicus. As to the kind of experiment: Ability to inhibit after-hyperpolarization (AHP) in cultured rat sympathetic neurons. (number of neurons tested, n=6). The test is classed as functional. Conditions: Sympathetic neuron. The method in brief: as §1
The species entered for test [10] is Rattus norvegicus. As to the kind of experiment: Ratio of the concentrations of the test compound and dequalinium that cause 50% inhibition, as determined in the same experiment was reported. (number of neurons tested, n=6). The test is classed as functional. The gist of the method:
as §2

For test [11], the species on record is Rattus norvegicus. Put plainly: Ability to inhibit after-hyperpolarization (AHP) in cultured rat sympathetic neurons. (number of neurons tested, n=18). The conditions noted are these: Sympathetic neuron. The test is classed as functional. The gist of the method:
as §1

For test [12], the species on record is Rattus norvegicus. Put plainly: Ratio of the concentrations of the test compound and dequalinium that cause 50% inhibition, as determined in the same experiment was reported. (number of neurons tested, n=18). The test is classed as functional. The gist of the method: as §2
The species entered for test [13] is Rattus norvegicus. As to the kind of experiment: cells. Conditions: Sympathetic neuron.

Take `Nc1ccnc(NCCCCCCCCCCNc2cc(N)ccn2)c1`: 5.5 µM corresponded to half-maximal inhibition in test [1] (IC50). Also, the EMR in test [2] was found to be 5.

Turning to `Nc1c2c([n+](CCCCCCCCCC[n+]3c4c(c(N)c5ccccc53)CCCC4)c3ccccc13)CCCC2`, 1 µM corresponded to half-maximal inhibition in [3] (IC50). The EMR in test [4] worked out at 0.9.

As to `Cc1n(C)c2ccccc2[n+]1CCCCCCCCCC[n+]1c(C)n(C)c2ccccc21.O.O.[Cl-].[Cl-]`, the EMR in test [5] is given as above 10. Moreover, the half-maximal inhibitory concentration (IC50) in test [6] is above 10 µM.

Consider `Nc1cc[n+](CCCC#CC#CCCC[n+]2ccc(N)cc2)cc1.O.O.[Cl-].[Cl-]`, for which the EMR in test [5] stood at 4.7.

As for `C[n+]1cccnc1NCCCCCCCCCCNc1nccc[n+]1C`, in test [3], the IC50 was above 10 µM. Also, the EMR in test [4] is above 10.

As to `Nc1cc[n+](CCCCCCCCCC[n+]2ccc(N)cc2)cc1`, in test [7], the EMR is 33. Half-maximal inhibition in test [8] (IC50) was put at 35 µM.

With `O=[N+]([O-])c1cc[n+]([O-])c(NCCCCCCCCCCNc2cc([N+](=O)[O-])cc[n+]2[O-])c1`, in test [5], the EMR is above 30. In test [6], the IC50 was above 30 µM.

The molecule `CCCCCCCCCC[n+]1c(C)cc(N)c2ccccc21` yielded a half-inhibitory concentration (IC50) in [1] of 5.5 µM. Also, the EMR in test [2] came to 4.7.

Molecule `Brc1c[n+](CCCCCCCCCC[n+]2cc(Br)c3ccccc3c2)cc2ccccc12` showed an IC50 in test [3] of 4.7 µM. Further, the EMR in test [4] stood at 7.6.

Consider `c1ccc2c[n+](CCCCCCCCCC[n+]3ccc4ccccc4c3)ccc2c1`, for which half-maximal inhibition in [3] (IC50) required 25 µM. Moreover, in [4], the EMR was 80.

`C[n+]1c(CCCCCCCCCCc2ccc3ccccc3[n+]2C)ccc2ccccc21` came in with a half-inhibitory concentration (IC50) in [9] of 72 µM. Also, in test [10], the EMR is 130.

As for `C[n+]1c(CCCCCCCCCCCCc2ccc3ccccc3[n+]2C)ccc2ccccc21`, in [5], the EMR came to 33. Moreover, the IC50 in [6] stood at 21 µM.

`[Br-].[Br-].c1ccc2c(c1)ccc[n+]2CCCCCCCCCC[n+]1cccc2ccccc21` yielded a 50% inhibitory concentration (IC50) in test [3] of 21 µM. Also, the EMR in [4] stood at 15.

`CCCC[n+]1c(C)cc(N)c2ccccc21`: the EMR in test [2] was 12.

`COc1cc(CCCCCCCCCCc2cc(OC)c3ccccc3[n+]2C)[n+](C)c2ccccc12`: in [1], the IC50 turned out to be 9.5 µM. In test [2], the EMR is 27.

In [1], `Cc1cc(N)c2ccccc2[n+]1CCCC#CC#CCCC[n+]1c(C)cc(N)c2ccccc21` had an IC50 of 1.6 µM. Moreover, the EMR in test [2] was 2.4.

With `c1ccc2c(NCCCCCCCCCCNc3c4ccccc4nc4ccccc34)c3ccccc3nc2c1`, it took 6.7 µM to reach half-maximal inhibition in [1] (IC50). Further, the EMR in test [2] was 12.2.

Take `Cn1c[n+](CCCCCCCCCC[n+]2cn(C)c3ccccc32)c2ccccc21`: the EMR in test [5] is recorded as 77. In [6], this molecule came in with an IC50 of 16 µM.

For the molecule `CC[N+](CC)(CC)CCCCCCCCCC[n+]1c(C)cc(N)c2ccccc21.[I-].[I-]`, in [1], the 50% inhibitory concentration (IC50) came out at 18 µM. The EMR in test [2] was 17.

`Cc1cc(N)c2ccccc2[n+]1CCCCCCCCCC[n+]1c(C)cc(N)c2ccccc21.[Cl-].[Cl-]` [DEQUALINIUM CHLORIDE] returned an IC50 in test [11] of 0.74 µM. Also, in test [12], the EMR was found to be 1.

The molecule `Nc1c2c(nc3ccccc13)CCCC2` [TACRINE] registered an IC50 in test [13] of 30 µM. This lies in the double-digit micromolar range.
